According to ChEMBL document CHEMBL1240482, “Synthesis and antiproliferative evaluation of certain indeno[1,2-c]quinoline derivatives. Part 2” (J Med Chem, 2010):

Key:
[1] = species on record: Homo sapiens; assay: Inhibition of human topoisomerase 2 assessed as decrease in pBR322 mobility on agarose gel at 10 uM by electrophoresis
Method in brief: (§1)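 Enzyme preincubated with compound before DNA addition; reaction run 30 min at 37 °C and stopped with SDS. Products resolved on 1% agarose, stained with ethidium bromide, quantified by densitometry.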

[2] = biological target: T1, DNA topoisomerase 1 (Homo sapiens) (UniProt P11387); assay: Inhibition of human topoisomerase 1 assessed as decrease in pBR322 mobility on agarose gel at 10 uM by electrophoresis; method in brief: as §1
T1 sequence (whole entry): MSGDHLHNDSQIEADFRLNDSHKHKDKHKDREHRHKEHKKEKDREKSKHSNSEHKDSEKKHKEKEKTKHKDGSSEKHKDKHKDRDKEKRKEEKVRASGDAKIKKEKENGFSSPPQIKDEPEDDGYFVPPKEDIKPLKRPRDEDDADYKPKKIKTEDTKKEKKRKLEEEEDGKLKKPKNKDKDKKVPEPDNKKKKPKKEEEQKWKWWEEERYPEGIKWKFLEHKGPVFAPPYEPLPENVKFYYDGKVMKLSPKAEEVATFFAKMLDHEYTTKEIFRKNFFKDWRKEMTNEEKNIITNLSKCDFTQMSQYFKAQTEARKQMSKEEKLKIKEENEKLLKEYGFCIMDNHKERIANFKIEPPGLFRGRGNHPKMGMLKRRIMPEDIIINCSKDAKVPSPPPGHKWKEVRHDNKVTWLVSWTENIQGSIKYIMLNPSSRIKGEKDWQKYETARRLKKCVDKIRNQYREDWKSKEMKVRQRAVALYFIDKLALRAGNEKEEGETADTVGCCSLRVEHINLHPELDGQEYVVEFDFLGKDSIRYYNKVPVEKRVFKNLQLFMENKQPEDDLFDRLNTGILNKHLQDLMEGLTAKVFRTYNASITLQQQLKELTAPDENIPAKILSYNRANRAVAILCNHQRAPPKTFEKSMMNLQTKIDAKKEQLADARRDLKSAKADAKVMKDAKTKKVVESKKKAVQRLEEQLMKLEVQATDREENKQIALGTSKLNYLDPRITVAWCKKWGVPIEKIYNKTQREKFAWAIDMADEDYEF

[3] = system: PC-3; assay: Cytotoxicity against human PC3 cells after 48 hrs by MTT assay; type: functional; settings: PC-3, 48 h
Method in brief: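 Cells grown in DMEM with 10% FBS at 37 °C and 5% CO2, seeded at 5 × 10^3 per well and allowed 24 h before drug. Serial dilutions from DMSO stocks applied for 48 h. MTT (2 mg/mL in PBS) added for 2 h, formazan dissolved in DMSO, absorbance read at 570 nm. GI50 interpolated by linear regression from at least three points in the 20-80% range; three independent experiments.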

[4] = system: Mus musculus; assay: Toxicity to BALB/c mouse assessed as change in blood urea nitrogen at 20 mg/kg, iv; type: organism-based; design: dose 20 mg/kg, route intravenous; settings: in vivo
Method in brief: (§2)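 BALB/c mice, 3 per group, randomized by body weight (stratified). Dosed iv via tail vein at 10, 20 or 40 mg/kg in PEG 400/ethanol/water (20/20/60), once every 3 days for 2 weeks; solvent controls. Weighed throughout. After a 24 h fast, heart blood was drawn under ether; GOT, GPT, BUN and creatinine were measured on an analyzer. Liver and kidney taken for H&E.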

[5] = system: Detroit 551; assay: Selectivity index, ratio of IC50 for human Detroit 551 cells to IC50 for human SKHep cells; type: functional
[6] = Oral bioavailability in CD1 mouse at 20 mg/ kg, po; type: ADME, organism-based; settings: in vivo
Method in brief: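 Male CD-1 (Crl.) mice, 22-24 g, fasted 4 h before dosing; single oral gavage of 20 mg/kg as a suspension in 0.5% methylcellulose/water, 10 mL/kg. Cardiac-puncture plasma (K-EDTA) taken predose to 27 h, three mice per time point; LC-MS/MS quantification.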

[7] = biological target: T2, DNA topoisomerase 1 (Homo sapiens, UniProt P11387); assay: Inhibition of human topoisomerase 1 assessed as decrease in pBR322 mobility on agarose gel by electrophoresis; method in brief: as §1
T2 sequence (P11387 whole entry): T1 sequence (whole entry)

[8] = system: Mus musculus; assay: Toxicity to BALB/c mouse assessed as survival rate at 20 mg/kg, iv; type: organism-based; design: dose 20 mg/kg, route intravenous; settings: in vivo
Method in brief: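 Balb/C athymic nude mice (6-8 weeks, ~20 g) bearing subcutaneous BT483 breast xenografts (0.5 × 10^6 cells). Treatment began at ~500 mm3 tumour volume: cosolvent formulation diluted in 5% dextrose, iv at 10 or 20 mg/kg once daily for 14 days; controls received vehicle. 3 animals per group. Survival was assessed by Kaplan-Meier analysis at study end, p < 0.05.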

[9] = AUC (0 to infinity) in CD1 mouse at 2 mg/ kg, iv; type: ADME, organism-based; design: time infinity, dose 2 mg/ kg, route intravenous; settings: plasma
Method in brief: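 Fasted male CD-1 (Crl.) mice, 22-24 g; single tail-vein bolus of 2.0 mg/kg in PEG400/ethanol/water (30/5/65), 10 mL/kg. Cardiac-puncture blood into K-EDTA at 0-27 h, three mice per time point; plasma analysed by LC-MS/MS after acetonitrile precipitation. Parameters calculated from mean plasma concentrations.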

[10] = system: Mus musculus; assay: Toxicity to BALB/c mouse assessed as change in body weight at 20 mg/kg, iv; type: organism-based; design: dose 20 mg/kg, route intravenous; settings: in vivo; method in brief: as §2

COc1ccc2c(c1)/C(=N\OCCN1CCCC1)c1c-2c(O)nc2ccccc12
inhibition [1]: 60%
inhibition [2]: 71%
GI50 [3]: 1830 nM
Activity [4]: Non-toxic
RatioGI50 [5]: 10.03
bioavailability [6]: 10.9%
IC50 [7]: 3760 nM
Activity [8]: Non-toxic
AUC(0-inf) [9]: 172 ng·h/mL
Activity [10]: Non-toxic
